# Myeloid diff 2 – myeloid differentiation induction | actives 1% (n = 360,000) | calls only at 10 µM | ER-HoxA9 myeloid progenitors, lysozyme-GFP differentiation, flow cytometry;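 active = normalized GFP-positive differentiation at or above the plate's own cutoff, the solvent-only control mean plus 3 SD; inconclusive = no clear call, values can overlap the other calls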;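 also: cells exposed to compound for four days before flow analysis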
# PP5 inh – PP5 (human) phosphatase inhibition. P53041. purified PP5c, OMFP substrate fluorescence. inhibition, % at 6.7 µM. actives 0.18% (n = 320,000). AID 1987;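 active = inhibition above the campaign's mean inhibition across all tested compounds plus 3 SD, cut at about 9.5% in these data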;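 also: 0% = DMSO only and 100% = 100 µM cantharidin control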
# Target sequence (P53041 whole entry, looked up): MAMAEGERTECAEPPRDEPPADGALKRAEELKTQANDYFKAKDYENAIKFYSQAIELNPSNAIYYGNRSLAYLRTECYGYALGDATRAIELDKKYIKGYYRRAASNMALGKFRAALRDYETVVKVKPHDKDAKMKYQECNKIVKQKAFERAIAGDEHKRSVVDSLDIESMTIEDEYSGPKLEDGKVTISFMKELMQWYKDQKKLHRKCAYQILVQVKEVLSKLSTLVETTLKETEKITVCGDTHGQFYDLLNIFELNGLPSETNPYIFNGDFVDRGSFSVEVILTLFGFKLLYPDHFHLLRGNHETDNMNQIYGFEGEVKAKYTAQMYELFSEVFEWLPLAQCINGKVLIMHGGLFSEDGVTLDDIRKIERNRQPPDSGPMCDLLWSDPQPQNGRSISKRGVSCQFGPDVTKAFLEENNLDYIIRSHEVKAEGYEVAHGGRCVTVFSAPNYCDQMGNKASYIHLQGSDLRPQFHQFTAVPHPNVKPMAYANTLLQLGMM
# NadD inh – blocks S. aureus nicotinate mononucleotide adenylyltransferase | purified NadD enzyme, colorimetric absorbance read-out | inhibition, % at 20 µM | actives 0.78% (n = 360,000); in the data active = inhibition above about 26%
# Fh CTSL1 inh – counter-screen for PFM18AAP inhibitors: inhibitors of F. hepatica cathepsin L1; recombinant F. hepatica cathepsin L1, Z-Leu-Arg-MCA fluorescence; inhibition, % at 5.96 µM; actives 0.49% (n = 300,000); AID 1906;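 active = inhibition above the mean of all tested compounds plus 3 SD, set per screening campaign, cut at about 17% in these data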;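 also: 0% = plate median of test compound wells and 100% = 1 µM Z-Phe-Ala-diazomethylketone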
# HCV core dimer – HCV core protein dimerization inhibition; inhibition, % at 5 µM; TR-FRET GST/Flag-core106 dimerization, 1536-well; actives 0.33% (n = 300,000);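 active = inhibition above the mean of all tested compounds plus 3 SD, set per screening campaign, cut at about 45% in these data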
#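 Test system: GST/Flag-tagged HCV core106 proteins; Medium: KF-containing HEPES buffer, pH 7.45, DTT, CHAPS, BSA; Times: compound-protein-antibody incubation 4 h at 22.5 °C; Detection: TR-FRET 671 and 617 nm emission; Benchmarks: wells lacking GST-core106 and wells with excess unlabelled core106.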
# PP1 inh – counter-screen for PP5 inhibitors: inhibitors of human PP1-alpha; P62136; purified PP1alpha, OMFP fluorescence; inhibition, % at 6.7 µM; actives 0.9% (n = 320,000); AID 2235;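 active = inhibition above the mean inhibition of all tested compounds plus 3 SD, computed separately for each screening campaign, cut at about 15% in these data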
# Myeloid diff – myeloid differentiation induction; shares compounds with Myeloid diff 2; ER-HoxA9 myeloid progenitors, GFP/Mac1 double-positive flow; calls only; actives 2% (n = 2,300);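 active = share of green or green-and-red cells above 9 and 9% in run 1 or 4 and 3% in run 2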
# GFP autofluor – counter-screen for myeloid differentiation promoters: compound fluorescence | fluorescence response, % (test concentration not listed) | AID 651707 | actives 7.4% (n = 2,300) | shares compounds with Myeloid diff 2 | ER-HoxA9 myeloid progenitors, no estrogen, GFP autofluorescence flow cytometry; vehicle wells 0%, positive control 100%;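 active = over 5% cells positive for green fluorescent reporter, or over 2% positive for both it and APC stain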;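 also: range taken on the double positive population between DMSO and positive control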
# Starred values were filed as active, the others as inactive; i = inactive; ? = inconclusive; nt = not tested or not shown; + = active, no number. Compounds with a hit are over-represented: about 3.1% of the library has one in this group of screens.
SMILES,Myeloid diff 2,PP5 inh,NadD inh,Fh CTSL1 inh,HCV core dimer,PP1 inh,Myeloid diff,GFP autofluor
CC1CCN(CC(=O)Nc2ccccc2C#N)CC1,+,-1,3,3,-3,-2,i,0
CNC(=O)c1cc(-c2ccc(Cl)cc2)n(-c2ccccc2)n1,i,3,-8,2,-6,-2,nt,nt
COC(=O)c1ccc(NC(=S)NC2CCCCC2C)cc1 (stereo not drawn),+,2,0,-2,6,2,i,0
COc1ccc(/C=C/c2nnc(NC(=O)COc3ccccc3)s2)cc1,i,-2,0,3,3,0,nt,nt
CC(C)CN(C(=O)c1ccc([N+](=O)[O-])s1)c1c(N)n(Cc2ccccc2)c(=O)[nH]c1=O,+,0,-2,7,5,-1,i,1
COc1ccc(S(=O)(=O)N2CCN(CCOc3ccccc3Cl)CC2)cc1OC,i,2,-3,nt,nt,-5,i,0
CC(=O)c1cccc(OCc2cc(C(=O)N3C[C@@H](C)O[C@@H](C)C3)no2)c1,i,1,-5,-2,8,-1,nt,nt
Cc1nnc(SCCn2c(N3CCCC(C)C3)nc3c2c(=O)[nH]c(=O)n3C)s1 (stereo not drawn),i,5,4,-4,-2,-2,nt,nt
COc1cccc(NC(=O)CSc2nnc(-c3ccco3)c(-c3ccco3)n2)c1,+,3,6,7,31,10,i,0
O=c1[nH]c(=O)n(Cc2ccccc2)c2nc(-c3ccc(Oc4ccc(F)cc4)c([N+](=O)[O-])c3)n(CCO)c12,i,6,21,-3,9,9,nt,nt
Cc1ccc(C(=O)Nc2ccc(C(=O)N/N=C/c3ccc(C)o3)cc2)cc1,+,3,8,0,0,3,i,1
O=C(O)CCC(=O)Nc1ccc(SSc2ccc(NC(=O)CCC(=O)O)cc2)cc1,i,2,-4,-3,0,3,nt,nt
CCCCN1C(N)=NC[C@@H]1Cc1ccc(O)cc1,+,2,-1,4,-6,1,i,1
Cc1ccnn1-c1ccc(C(=O)NCc2ccccc2CN2CCOCC2)cc1,i,nt,-3,nt,nt,nt,nt,nt
CC1(C)CC(=O)C(C=Nc2ccc(C(=O)c3ccccc3)cc2N=CC2=C(O)CC(C)(C)CC2=O)=C(O)C1,+,1,12,1,3,0,i,0
COc1ccc(-c2cc(C(=O)N3CCCCCC3)c3ccccc3n2)c(OC)c1,+,4,5,2,29,2,i,0
CCc1ccc(CN2CCC(n3nccc3NC(=O)c3cccc(F)c3)CC2)cc1,+,5,-3,-2,7,2,i,0
CC1CC2(CCCCC2)Nc2c1ccc1ccccc21 (stereo not drawn),+,2,5,1,-3,0,i,12*
CCN(CC)S(=O)(=O)c1ccc(N2CC(C(=O)NCCc3c[nH]c4ccccc34)CC2=O)cc1 (stereo not drawn),i,nt,-5,nt,nt,nt,nt,nt
CN(C)CCn1c2c(c(SCC(=O)NCc3ccccc3)nc1=O)CCCC2,i,1,-1,0,-2,-5,nt,nt
CC[C@H]1C=C[C@@H](C(C(=O)OC)C(=O)OC)CN1C(C)=O,i,nt,0,nt,nt,nt,nt,nt
CC1(C)S[C@@H]2[C@H](NC(=O)[C@H](N)c3ccc(O)cc3)C(=O)N2[C@H]1C(=O)O,i,4,5,-3,-11,-3,nt,nt
Cn1c(SCc2ccccc2)nnc1-c1ccc(O)cc1,i,2,-3,0,0,1,nt,nt
O=C(COC(=O)COc1cccc2ccccc12)NCC(F)(F)F,i,0,-1,-19,-3,-4,i,0
O=C(/C=C/c1ccccc1)c1ccc2c3c(cccc13)CC2,i,2,1,-2,11,1,nt,nt
SMILES,Myeloid diff 2,PP5 inh,NadD inh,Fh CTSL1 inh,HCV core dimer,PP1 inh,Myeloid diff,GFP autofluor
COc1ccccc1-n1cnc2cc(NC(=O)c3ccco3)ccc21,+,6,-1,0,0,-2,i,0
O=[N+]([O-])c1ccc(N/N=C\c2ccccc2OCc2ccccc2)cc1,+,2,1,3,2,0,i,0
O=C(COC(=O)c1cccnc1Cl)Nc1ccc2c(c1)OCCO2,+,-1,-6,-14,1,-5,i,0
CC1=Nn2c(nnc2-c2cc(-c3ccccc3)n[nH]2)SC1,i,-1,7,4,0,0,nt,nt
Cc1cc(C)n2nc(SC(C)C(=O)Nc3ccccc3F)nc2n1 (stereo not drawn),i,nt,0,nt,nt,nt,nt,nt
NC(=O)CC(NC(=O)c1ccccc1)c1ccc(NCCc2ccc(F)cc2)c([N+](=O)[O-])c1 (stereo not drawn),i,0,4,0,8,-1,nt,nt
CCOC(=O)c1c(C)[nH]c(C(=O)OCC(=O)N2CCN(S(=O)(=O)c3ccc(C)cc3C)CC2)c1C,i,3,-8,nt,nt,-2,nt,nt
Cc1cc(C)c[n+](C(C)C(=O)c2ccc(Cl)cc2)c1 (stereo not drawn),nt,2,-5,-3,-19,-2,nt,nt
CC(C)C[C@@H]1COc2cccc(N(C)CCO)c2S(=O)(=O)N1,i,nt,-5,nt,nt,nt,nt,nt
c1ccc(Nc2cccc(Nc3ccccc3)c2)cc1,i,3,-5,4,-12,1,nt,nt
Cc1ccc(CCNC(=O)CCS(=O)(=O)c2ccc3nc(C)sc3c2)cc1,i,0,1,0,6,-4,i,0
O=C(Nc1ccc2oc(-c3ccncc3)nc2c1)c1ccccc1,i,0,-6,3,-1,-5,nt,nt
CCOc1ccccc1NC(=O)c1ccccc1-c1nc(-c2ccccc2)no1,+,4,-8,1,2,8,i,0
CCOc1ccc(NC(=O)C(CC)n2nc(C)c3c(C)n(-c4ccccc4)nc3c2=O)cc1 (stereo not drawn),i,3,1,3,12,1,nt,nt
COc1ccc(/C=C/C(=O)Nc2ccc(N3CCOCC3)cc2)cc1,i,5,-18,1,-7,-3,nt,nt
COc1ccc(CCNC(=O)c2ccn[nH]2)cc1OC,+,-4,-7,-1,7,-10,i,0
COc1ccc(CC(=O)NC2CCN(CC(=O)N3CCCc4ccccc43)CC2)cc1OC,i,2,0,2,-3,4,i,0
CCN(CC(=O)Nc1cccc(OC)c1)C(=O)c1ccco1,i,1,-5,2,-1,-2,nt,nt
CCCCCNC(=O)C(c1ccc(C#N)cc1)n1c(=O)c(-c2ccco2)nc2ccccc21 (stereo not drawn),i,nt,nt,nt,nt,nt,i,1
C=CCOC(=O)C1=C[C@@H](c2coc3ccccc3c2=O)C[C@@H](OCCCCO)O1,i,0,-1,-2,11,2,i,0
O=C(CNC(=O)c1ccc(=O)[nH]c1)Nc1ccc(F)c(F)c1,+,5,-1,-3,-12,4,i,0

# Bioassay records as filed in PubChem BioAssay.
